Holding throughout (assay type): cell-based
Common to all, as to settings: Erythrocyte

Compound in data set [1]: CCOC(=O)c1c(C)nc(N2CCN(S(=O)(=O)c3ccc(NC(C)=O)c(Cl)c3)CC2)nc1-c1ccc(OC)c(OC)c1
Put plainly: Non-competitive inhibition of AChE in human erythrocytes assessed as Vmax at 25 nM measured at 2 mins interval for 10 mins by Lineweaver-Burk plot analysis. The method in brief: (§1)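 Human AChE kinetics in the Ellman DTNB assay. Inhibitor at 25, 50 and 100 nM, each with six ATCI concentrations, against an inhibitor-free series. Activity read every 2 min over 10 min. Km and Vmax from Michaelis–Menten non-linear regression; mechanism from Lineweaver–Burk plots; Ki from Dixon plot over four inhibitor concentrations and from slope/intercept replots. Triplicate.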

Compound in data set [2]: CCOC(=O)c1c(C)nc(N2CCN(S(=O)(=O)c3ccc(NC(C)=O)c(Cl)c3)CC2)nc1-c1ccc(OC)c(OC)c1
Put plainly: Non-competitive inhibition of AChE in human erythrocytes assessed as Vmax at 50 nM measured at 2 mins interval for 10 mins by Lineweaver-Burk plot analysis. The method in brief:
as §1

Compound in data set [3]: CCOC(=O)c1c(C)nc(N2CCN(S(=O)(=O)c3ccc(NC(C)=O)c(Cl)c3)CC2)nc1-c1ccc(OC)c(OC)c1
Put plainly: Non-competitive inhibition of AChE in human erythrocytes assessed as Vmax at 100 nM measured at 2 mins interval for 10 mins by Lineweaver-Burk plot analysis. Put shortly: as §1

Compound in data set [4]: CCOC(=O)c1c(C)nc(N2CCN(S(=O)(=O)c3ccc(NC(C)=O)c(Cl)c3)CC2)nc1-c1ccc(OC)c(OC)c1
Put plainly: Non-competitive inhibition of AChE in human erythrocytes assessed as Km at 25 nM measured at 2 mins interval for 10 mins by Lineweaver-Burk plot analysis. The method in brief: as §1

Compound in data set [5]: CCOC(=O)c1c(C)nc(N2CCN(S(=O)(=O)c3ccc(NC(C)=O)c(Cl)c3)CC2)nc1-c1ccc(OC)c(OC)c1
Put plainly: Non-competitive inhibition of AChE in human erythrocytes assessed as Km at 50 nM measured at 2 mins interval for 10 mins by Lineweaver-Burk plot analysis. The method in brief: as §1

Compound in data set [6]: CCOC(=O)c1c(C)nc(N2CCN(S(=O)(=O)c3ccc(NC(C)=O)c(Cl)c3)CC2)nc1-c1ccc(OC)c(OC)c1
Put plainly: Non-competitive inhibition of AChE in human erythrocytes assessed as Km at 100 nM measured at 2 mins interval for 10 mins by Lineweaver-Burk plot analysis. Put shortly:
as §1

Usually Km stands for the concentration of substrate that gives half-maximal velocity.

B1: Acetylcholinesterase (Homo sapiens), P22303 (protein)
chain: MRPPQCLLHTPSLASPLLLLLLWLLGGGVGAEGREDAELLVTVRGGRLRGIRLKTPGGPVSAFLGIPFAEPPMGPRRFLPPEPKQPWSGVVDATTFQSVCYQYVDTLYPGFEGTEMWNPNRELSEDCLYLNVWTPYPRPTSPTPVLVWIYGGGFYSGASSLDVYDGRFLVQAERTVLVSMNYRVGAFGFLALPGSREAPGNVGLLDQRLALQWVQENVAAFGGDPTSVTLFGESAGAASVGMHLLSPPSRGLFHRAVLQSGAPNGPWATVGMGEARRRATQLAHLVGCPPGGTGGNDTELVACLRTRPAQVLVNHEWHVLPQESVFRFSFVPVVDGDFLSDTPEALINAGDFHGLQVLVGVVKDEGSYFLVYGAPGFSKDNESLISRAEFLAGVRVGVPQVSDLAAEAVVLHYTDWLHPEDPARLREALSDVVGDHNVVCPVAQLAGRLAAQGARVYAYVFEHRASTLSWPLWMGVPHGYEIEFIFGIPLDPSRNYTAEEKIFAQRLMRYWANFARTGDPNEPRDPKAPQWPPYTAGAQQYVSLDLRPLEVRRGLRAQACAFWNRFLPKLLSATDTLDEAERQWKAEFHRWSSYMVHWKNQFDHYSKQDRCSDL
Turning to B1, the Vmax amounted to 7.2 U/min in data set [1], 6.52 U/min in data set [2] and 5.54 U/min in data set [3]. For the same protein, the Michaelis constant (Km) in data set [4] stood at 0.0772 µM; in data set [5], 0.0852 µM; in data set [6] it was 0.0965 µM.

The values are drawn from ChEMBL document CHEMBL4732210, “Discovery of new phenyl sulfonyl-pyrimidine carboxylate derivatives as the potential multi-target drugs with effective anti-Alzheimer's action: Design, synthesis, crystal structure and in-vitro biological evaluation” (Eur J Med Chem, 2021).
